From PMC3098311 (Nature, 2011)
“Also recorded” adds a separate entry of the source. Where a SMILES comes first, the peptide text is derived from it. [ ]: non-standard residue; d: D form. Tyr(3-I) = N[C@@H](Cc1ccc(O)c(I)c1)C(=O)O; Hyp = O=C(O)[C@@H]1C[C@@H](O)CN1

How the values were obtained:
FLS2 [1] = molecular target: T1, FLS2 (Arabidopsis thaliana, UniProt Q9FL28); test: Direct binding assay, saturation and specific binding of ^125I-Tyr-CLV3p
Method in brief: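 HA-tagged FLS2 was expressed for 6 h in fls2 mesophyll protoplasts (2.5 × 10^5 cells). Pelleted extract (50 μg total protein) was in pH 5.8 MES/KOH binding buffer with MgCl2, NaCl and DTT. Extract was incubated with 100 fmol 125I-Tyr-CLV3p, with or without unlabeled Tyr-CLV3p, for 30 min on ice. Bound label was collected on BSA-blocked glass-fibre filters and gamma-counted. Specific binding = total minus non-specific (10–20 μM unlabeled). Kd came from saturation/Scatchard nonlinear regression and sites per cell from Bmax; s.d., n=3.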

FRK1, WRKY29 and WRKY30 = test: qRT-PCR of flg22 early marker genes in protoplasts; format: cell-based, Arabidopsis; conditions: peptides for 1 h, 1 μM CLV3p, 1 μM CLE40p, n=3
Method in brief: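 Mesophyll protoplasts were treated with peptides for 1 h. Total RNA was extracted with TRIzol, and cDNA was made from 1 μg RNA with M-MLV reverse transcriptase. SYBR green real-time PCR followed, with ACT2 as the control gene.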

SAM = test: Assay for CLV3p-mediated SAM arrest; format: in vivo, Arabidopsis; conditions: 1 μM peptide in liquid medium
Method in brief: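 Col-0 and fls2 seeds, twenty per dish, grown in liquid 0.5× MS with 0.5% sucrose (pH 5.8), with or without 1 μM CLV3p. SAMs were cut, fixed overnight at 4°C in 4% paraformaldehyde/4% DMSO, eosin-stained and paraffin-embedded. Sections of 8 μm were Giemsa-stained (0.1%, 5 min) and imaged by light microscopy.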

pWUS::GUS = pWUS::GUS reporter staining in the SAM; format: in vivo, Arabidopsis; conditions: seedlings grown 8 days with 1 μM peptide
Method in brief: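 pWUS::GUS seedlings were grown 8 days in liquid 0.5× MS/0.5% sucrose with or without 1 μM CLV3p, ΔCLV3p or flg22. They were fixed in 90% cold acetone for 20 min. Seedlings were vacuum-infiltrated with pH 7.0 phosphate buffer containing ferro/ferricyanide, Triton X-100, EDTA and 1 mM X-Gluc, then held 3 h at 37°C. Samples were dehydrated to 70% ethanol and imaged under a stereomicroscope.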

Arabidopsis seedlings = test: Seedling growth inhibition analysis; format: in vivo; conditions: for root growth: WT seedlings, flg22 1, 10 nM, CLV3p 1 μM or CLE40p 1 μM
Method in brief: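 Col-0, fls2, Ler, fls2-24 and clv2-1 seedlings were grown in 6-well plates in liquid 0.5× MS, 0.5% sucrose, pH 5.8. Treatment was flg22 (1, 10 nM) or CLV3p (1 μM), and growth was assessed after 6 or 8 days.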

endogenous MPK3 and MPK6 = test: In-gel kinase assay of MAPK activation in mesophyll protoplasts; format: cell-based, Arabidopsis
FLS2-BAK1 interaction = FLS2-BAK1 interaction (Arabidopsis thaliana, UniProt Q94F62+Q9FL28); test: FLS2-BAK1 interaction by co-IP in protoplasts; format: cell-based; conditions: for block of flg22- and CLV3p-triggered FLS2-BAK1 interaction: antagonist peptide at 50 μM
Method in brief: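 Mesophyll protoplasts came from 4-week soil-grown plants (23°C, 12 h/12 h). They were co-transfected with FLS2-HA and BAK1-FLAG and incubated for 6 h at room temperature. Cells were then exposed to flg22 (1, 10 nM), CLV3p (1 μM) or CLE40p (1 μM) for 10 min. Complexes were immunoprecipitated with anti-FLAG and detected with anti-HA on immunoblot.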

WUS = test: qRT-PCR of WUS in isolated SAM tissues; format: in vivo, Arabidopsis; conditions: 1 μM CLV3p for 1 h; WT and mutant seedlings; n=3
Method in brief: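 Seedlings grew 8 days in liquid 0.5× MS, 0.5% sucrose, pH 5.8, then got 1 h peptide treatment (1 nM or 1 μM). SAM tissues were harvested after snap-freezing in liquid nitrogen, and RNA was TRIzol-extracted. SYBR Green real-time qRT-PCR used ACT2 as the control gene.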

[2] = system: FRK1, WRKY29, WRKY30, MYB15, MYB51 and PEP3; test: qRT-PCR of immune marker genes in isolated SAM tissues; format: in vivo, Arabidopsis; conditions: n=3
FLS2 [3] = molecular target: T1, FLS2; test: Binding competition analysis with unlabeled peptides; conditions: unlabeled peptide; ^125I-Tyr-CLV3p 1 nM; 30 min on ice; non-specific binding with 10 μM unlabeled Tyr-CLV3p; n=3
Method in brief: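 FLS2-HA expressed for 6 h in fls2 mesophyll protoplasts (2.5 × 10^5 cells); pellet from vortexed, iced and 10,000 ×g-spun extract in 25 mM MES/KOH pH 5.8, 3 mM MgCl2, 10 mM NaCl (50 μg protein). Incubated 30 min on ice with 100 fmol 125I-Tyr-CLV3p ± unlabeled competitor; blocked glass-fibre filtration, cold wash, gamma counting; specific = total − nonspecific (10–20 μM unlabeled); non-linear regression.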

Chain of FLS2-BAK1 interaction (Q9FL28 24-1173): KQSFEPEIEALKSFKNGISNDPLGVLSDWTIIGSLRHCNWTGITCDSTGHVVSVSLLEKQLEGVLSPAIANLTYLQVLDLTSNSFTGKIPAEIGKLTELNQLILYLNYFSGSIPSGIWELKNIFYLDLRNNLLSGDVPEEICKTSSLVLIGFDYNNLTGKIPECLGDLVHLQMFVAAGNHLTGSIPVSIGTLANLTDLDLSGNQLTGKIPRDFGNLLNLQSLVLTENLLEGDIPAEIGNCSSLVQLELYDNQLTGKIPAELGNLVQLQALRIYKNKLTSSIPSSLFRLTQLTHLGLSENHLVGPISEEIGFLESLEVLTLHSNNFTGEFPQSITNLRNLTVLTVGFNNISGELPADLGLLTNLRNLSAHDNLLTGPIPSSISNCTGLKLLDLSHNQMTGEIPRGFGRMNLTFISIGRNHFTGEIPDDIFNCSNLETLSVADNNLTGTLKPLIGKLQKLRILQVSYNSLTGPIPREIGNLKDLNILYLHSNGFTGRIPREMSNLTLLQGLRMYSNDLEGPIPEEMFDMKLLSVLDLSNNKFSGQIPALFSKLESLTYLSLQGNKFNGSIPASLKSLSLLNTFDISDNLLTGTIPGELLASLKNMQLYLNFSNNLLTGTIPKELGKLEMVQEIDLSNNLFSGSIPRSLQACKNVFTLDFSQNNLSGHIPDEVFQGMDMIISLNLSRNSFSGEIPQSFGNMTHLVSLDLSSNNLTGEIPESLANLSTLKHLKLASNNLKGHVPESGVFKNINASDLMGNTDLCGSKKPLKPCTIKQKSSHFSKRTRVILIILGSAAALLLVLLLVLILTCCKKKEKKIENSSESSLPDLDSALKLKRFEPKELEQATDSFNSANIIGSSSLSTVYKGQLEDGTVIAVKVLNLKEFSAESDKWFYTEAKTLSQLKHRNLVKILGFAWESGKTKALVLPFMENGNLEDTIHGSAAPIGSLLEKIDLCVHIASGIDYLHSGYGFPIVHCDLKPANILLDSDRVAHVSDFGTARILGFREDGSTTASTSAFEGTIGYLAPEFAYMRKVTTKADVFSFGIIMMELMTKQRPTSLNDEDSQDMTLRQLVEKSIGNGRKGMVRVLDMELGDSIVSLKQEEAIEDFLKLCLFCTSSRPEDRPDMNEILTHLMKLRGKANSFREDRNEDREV
Chain of FLS2-BAK1 interaction (Q94F62 26-615 partner): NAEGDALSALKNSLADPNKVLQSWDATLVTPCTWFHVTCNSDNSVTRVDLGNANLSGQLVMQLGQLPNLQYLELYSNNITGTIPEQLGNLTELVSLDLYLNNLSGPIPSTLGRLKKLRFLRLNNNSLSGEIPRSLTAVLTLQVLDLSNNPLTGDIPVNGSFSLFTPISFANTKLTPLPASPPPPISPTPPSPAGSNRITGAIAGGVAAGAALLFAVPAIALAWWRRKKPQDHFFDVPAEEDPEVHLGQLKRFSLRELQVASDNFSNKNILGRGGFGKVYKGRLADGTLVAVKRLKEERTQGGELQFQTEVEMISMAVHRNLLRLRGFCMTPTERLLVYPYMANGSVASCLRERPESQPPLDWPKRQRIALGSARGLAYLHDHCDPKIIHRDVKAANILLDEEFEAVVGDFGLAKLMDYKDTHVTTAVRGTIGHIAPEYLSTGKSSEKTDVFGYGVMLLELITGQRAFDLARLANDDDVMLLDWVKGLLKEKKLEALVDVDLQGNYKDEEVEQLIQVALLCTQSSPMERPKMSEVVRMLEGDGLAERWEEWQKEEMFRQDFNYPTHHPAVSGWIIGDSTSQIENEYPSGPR
T1 sequence (Q9FL28 24-1173): as the sequence (Q9FL28 24-1173) above

CC(C)C[C@H](NC(=O)[C@@H]1CCCN1C(=O)[C@H](CC(=O)O)NC(=O)[C@@H]1C[C@@H](O)CN1C(=O)CNC(=O)[C@H](CO)NC(=O)[C@@H]1C[C@@H](O)CN1C(=O)[C@@H](NC(=O)[C@@H](NC(=O)[C@H](CCCNC(=N)N)NC(=O)[C@@H](N)Cc1ccc(O)c(I)c1)[C@@H](C)O)C(C)C)C(=O)N[C@@H](Cc1c[nH]cn1)C(=O)N[C@@H](Cc1c[nH]cn1)C(=O)O [^125I-Tyr-CLV3p] (H-[Tyr(3-I)]RTV[Hyp]SG[Hyp]DPLHH-OH; N-terminus and C-terminus assumed)
Kd (FLS2 [1]): 34.7 nM | binding sites per cell (FLS2 [1]; estimated from Bmax and 50 ug protein from 2.5 × 10^5 cells, total cell extracts): 6.36 × 10^4 binding sites per cell | specific binding of ^125I-Tyr-CLV3p (FLS2 [1]; wild-type FLS2 expressed in null fls2 protoplasts, non-specific binding with 20 μM unlabeled Tyr-CLV3p, n=3): showed specific binding; also recorded: specifically binds to FLS2

RQVP^hTGSDPLHH [CLE40p, reference compound]
flg22 early marker gene activation (FRK1, WRKY29 and WRKY30): did not promote | SAM growth arrest (SAM): triggered the growth arrest of SAM | repression of pWUS::GUS reporter (pWUS::GUS): repression of WUSCHEL (WUS) | root growth (Arabidopsis seedlings; 6 or 8 days): root growth inhibition

RTVP^hSGP^hDPLHH [CLV3p]
flg22 early marker gene activation (FRK1, WRKY29 and WRKY30): activated similar early marker genes; also recorded: triggers flg22 marker gene activation | MAPK activation (endogenous MPK3 and MPK6; protoplasts, 1 μM CLV3p, 1 μM ΔCLV3p or 100 nM flg22 for 10 min): activated similar MAPK activities | concentration of equal potency in peptide titration, FLS2 and BAK1 co-IP (FLS2-BAK1 interaction; CLV3p, 10 min): 1000 nM | repression of WUS in the SAM (WUS): only in the SAM of WT and fls2-24, but not clv1-1 and clv2-1 | immune marker gene activation in the SAM ([2]; 1 nM flg22 or 1 μM CLV3p for 1 h, WT and mutant seedlings): in WT, clv1-1, clv2-1 but not fls2-24 | exogenous CLV3p needed for complementation of clv3-2 for immune marker gene expression in the SAM ([2]; clv3-2 seedlings treated with 0-100 nM CLV3p for 1 h): nM range | competition with ^125I-Tyr-CLV3p for specific binding to FLS2 (FLS2 [3]): could be competed | SAM growth arrest (SAM): very active in triggering the typical SAM arrest; also recorded: suppresses the SAM in Col-0 and fls2 plants | repression of pWUS::GUS reporter (pWUS::GUS): repression of a sensitive pWUS::GUS reporter; also recorded: represses pWUS::GUS expression | shoot growth (Arabidopsis seedlings; Col-0 and Ler WT seedlings, flg22 1, 10 nM or CLV3p 1 μM, 6 or 8 days): did not inhibit shoot growth | root growth (Arabidopsis seedlings; 6 or 8 days): caused stronger root growth arrest | root growth arrest in the clv2-1 mutant (Arabidopsis seedlings; clv2-1 seedlings, CLV3p 1 μM): abolished | growth effect in two independent fls2 mutants (Arabidopsis seedlings; fls2 and fls2-24 seedlings, flg22 1, 10 nM or CLV3p 1 μM): retained

QRLSTGSRINSAKDDAAGLQ [flg22-Δ2]
block of flg22- and CLV3p-triggered FLS2-BAK1 interaction (FLS2-BAK1 interaction): effectively competed with and blocked flg22 and CLV3p signalling | block of flg22- and CLV3p-triggered FLS2-BAK1 interaction (FLS2-BAK1 interaction; listed as Flg22-Δ2): blocks CLV3p and flg22 signalling | competition with ^125I-Tyr-CLV3p for specific binding to FLS2 (FLS2 [3]): could be competed

RTVP^hSGP^hDPLH [ΔCLV3p]
activating or blocking FLS2 signalling (endogenous MPK3 and MPK6; Fig. 1a, data not shown): ineffective in activating or blocking FLS2 signalling

YRTVP^hSGP^hDPLHH [Tyr-CLV3p]
competition with ^125I-Tyr-CLV3p for specific binding to FLS2 (FLS2 [3]): could be competed
